Results of several laboratories.
Lines come from different studies, so protocols differ.
CDK2 with cyclin A2: Cyclin-dependent kinase 2, with cyclin A2 (CDK2, Homo sapiens, UniProt P24941)
ST14: Suppressor of tumorigenicity 14 protein (ST14, Homo sapiens, UniProt Q9Y5Y6)
MAPK10: Mitogen-activated protein kinase 10 (MAPK10, Homo sapiens, UniProt P53779)

SMILES | target | assay | setting | endpoint | value
CC(=O)Nc1c(N)nc(SCC(=O)NN)[nH]c1=O | CDK2 with cyclin A2 | enzyme activity, inhibitor | 0.1 µM | inhibition | 41.2%
CC[C@@H](C)[C@H](NC(=O)[C@H](Cc1cscn1)NC(=O)CCc1ccccc1)C(=O)N[C@@H](CCCNC(=N)N)C(=O)c1nc2ccccc2s1 | ST14 | enzyme activity, inhibitor | 0.1 µM | remaining activity | 4%
C=CC(=O)N1CCC(COCC(=O)N2CCN(c3nc(-c4cnc(N)nc4C(F)F)nc(N4CCOC[C@@H]4C)n3)CC2)CC1 | Mitogen-activated protein kinase kinase kinase kinase 1 (MAP4K1, Homo sapiens, UniProt Q92918) | binding, competition with immobilised ligand | 1 µM | remaining binding | 100%
CC1([C@H](NC(=O)[C@H](Cc2cscn2)NC(=O)CCc2ccccc2)C(=O)N[C@@H](CCCNC(=N)N)C(=O)c2nc3ccccc3s2)CC1 | ST14 | enzyme activity, inhibitor | 0.1 µM | remaining activity | 69%
CNC(=O)c1cc(Oc2ccc(NC(=O)Nc3ccc(Cl)c(C(F)(F)F)c3)cc2)ccn1 | CDK2 with cyclin A2 | enzyme activity, inhibitor | 1 nM | inhibition | 19.6%
Cc1cc(NC(=O)c2cccc(NC(=O)/C=C/CN(C)C)c2)ccc1Nc1nccc(-c2cccnc2)n1 | MAPK10 | binding, competition with immobilised ligand | 1 µM | remaining binding | 0%
COc1cc(-c2cncc3c2CN(C)Cc2cc(N4CCNCC4)ccc2-3)cc(OC)c1OC | Angiopoietin-1 receptor (TEK, Homo sapiens, UniProt Q02763, Y897S) | enzyme activity, inhibitor | 1 µM | remaining activity | 102%
CC(=O)Nc1c(N)nc(SCC(=O)N/N=C/c2ccc([N+](=O)[O-])cc2)[nH]c1=O | CDK2 with cyclin A2 | enzyme activity, inhibitor | 1 µM | inhibition | 67.2%
CNc1ncc2c(/C=C/C(=O)N3CCC(OC)CC3)nn(Cc3cccc(C(F)(F)F)c3)c2n1 | MAPK10 | enzyme activity, inhibitor, radiometric | 1 µM | remaining activity | 87%
N=C(N)NCCC[C@H](NC(=O)[C@H](Cc1ccc(-c2ccccc2)cc1)NC(=O)[C@H](Cc1cscn1)NC(=O)CCc1ccccc1)C(=O)c1nc2ccccc2s1 | ST14 | enzyme activity, inhibitor | 0.1 µM | remaining activity | 30%
COc1ccc2[nH]c3c(c2c1)[C@H]1C[C@@H]([C@H]3C)N(Cc2ccccc2)C[C@]1(C)O | Delta-type opioid receptor (Oprd1, Rattus norvegicus, UniProt P33533) | ligand displacement, radioligand | 1 µM | inhibition | 13%
N=C(N)NCCC[C@H](NC(=O)C1(NC(=O)[C@H](Cc2cscn2)NC(=O)CCc2ccccc2)CC1)C(=O)c1nc2ccccc2s1 | ST14 | enzyme activity, inhibitor | 0.1 µM | remaining activity | 19%
Cc1cc([C@@H](C)Nc2ccccc2C(=O)O)c2nc(N3CCC(F)(F)CC3)c(C#N)c(=O)n2c1 | MAPK10 | binding, competition with immobilised ligand | 10 µM | remaining binding | 100%
